Data from ChEMBL document CHEMBL4665645, “Role of the NMDA Receptor in the Antitumor Activity of Chiral 1,4-Dioxane Ligands in MCF-7 and SKBR3 Breast Cancer Cells” (ACS Med Chem Lett, 2019).
The source made the active and inactive calls.

What was measured:
MCF7 [1] = test: Cytotoxicity against siNMDA receptor transfected human MCF7 cells assessed as reduction in cell viability after 48 hrs by SRB assay; assay type: functional
Method in brief: (§1)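 GluN1 subunit knocked down by siNMDA R transfection, confirmed by qRT-PCR and Western blot; compared with untransfected cells. SRB viability read after 48 h exposure to a range of concentrations. Mean ± SE of three separate experiments.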

SK-BR-3 [2] = test: Cytotoxicity against siNMDA receptor transfected human SK-BR-3 cells assessed as reduction in cell viability after 48 hrs by SRB assay; assay type: functional; method in brief: as §1
MCF7 [3] = test: Cytotoxicity against human MCF7 cells assessed as reduction in cell viability after 48 hrs by SRB assay; assay type: functional
Method in brief: (§2)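 Followed the NCI SRB protocol: cells exposed 48 h to a range of concentrations. GI50 is the concentration giving 50% net growth inhibition; TGI is 100% growth inhibition; LC50 kills 50% of initial cells. Mean ± SE of three separate experiments.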

SK-BR-3 [4] = test: Induction of apoptosis in human SK-BR-3 cells transfected with siNMDA receptor after 72 hrs by Annexin V-FITC/propidium iodide staining-based flow cytometric analysis; assay type: functional, cell-based
[5] = Metabolic stability in human liver microsomes; assay type: ADME, Microsome
[6] = Apparent permeability in human Caco2 cells; assay type: ADME, cell-based; details: caco-2
MCF7 [7] = test: Induction of apoptosis in human MCF7 cells transfected with siNMDA receptor after 72 hrs by Annexin V-FITC/propidium iodide staining-based flow cytometric analysis; assay type: functional, cell-based
SK-BR-3 [8] = test: Cytotoxicity against human SK-BR-3 cells assessed as reduction in cell viability incubated for 48 hrs by SRB assay; assay type: functional; method in brief: as §2
[9] = Displacement of [3H]-(+)-MK-801 from PCP binding site of NMDA receptor in pig brain cortex membranes after 120 mins by scintillation counting analysis; assay type: cell membranes, Sus scrofa, Cerebral cortex, Membrane
SK-BR-3 [10] = test: Induction of apoptosis in human SK-BR-3 cells transfected with siNMDA receptor assessed as active caspase-3 level incubated for 72 hrs by Western blot analysis; assay type: functional, cell-based
Method in brief: (§3)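 Cells transfected with siNMDA R (GluN1) or left untransfected, then treated 72 h (MCF-7 100 μM, SKBR3 25 μM) or left untreated. Cleaved caspase-3 detected by immunoblot; densitometry normalised to GAPDH; p < 0.01 threshold.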

MCF7 [11] = test: Induction of apoptosis in human MCF7 cells transfected with siNMDA receptor assessed as active caspase-3 level incubated for 72 hrs by Western blot analysis; assay type: functional, cell-based; method in brief: as §3

SMILES | GI50 (MCF7 [1]) [µM] | GI50 (SK-BR-3 [2]) [µM] | Activity (MCF7 [3]) | GI50 (MCF7 [3]) [µM] | Activity (SK-BR-3 [4]) | Stabilty [5] | permeability [6] | Activity (MCF7 [7]) | Activity (SK-BR-3 [8]) | GI50 (SK-BR-3 [8]) [µM] | Ki [9] [µM] | Activity (SK-BR-3 [10]) | Activity (MCF7 [11]) | LC50 (concentration killing 50% of initial cells) (MCF7 [3]) [µM] | TGI (MCF7 [3]) [µM] | LC50 (concentration killing 50% of initial cells) (SK-BR-3 [8]) [µM] | TGI (SK-BR-3 [8]) [µM]
NC[C@@H]1COCC(c2ccccc2)(c2ccccc2)O1 | 210 | 66 | Dose-dependent effect | 250 | Active | Stable | Permeable | Active | Dose-dependent effect | 74 | 0.497 | Active | Active |  |  |  | 
NC[C@H]1COC[C@](c2ccccc2)(C2CCCCC2)O1 (relative stereo) |  |  |  | 65.3 |  |  |  |  |  | 23.8 |  |  |  | 176 | 107 | > 300 | 192
NCC1COCC(c2ccccc2)(c2ccccc2)O1 (racemic) |  |  |  | 74.4 |  |  |  |  |  | 31.2 |  |  |  | 253 | 137 | > 300 | 200
